In ChEMBL document CHEMBL4002632, “Development of gallic acid formazans as novel enoyl acyl carrier protein reductase inhibitors for the treatment of tuberculosis” (Bioorg Med Chem Lett, 2017):
Values after ≈ are worked out from the molar mass of the structure shown. Active and inactive are the calls of the source. The calls are words filed in the database; no cut-off is given here.

Columns and labels:
[1] = test system: Mycobacterium tuberculosis; experiment: Inhibition of Mycobacterium tuberculosis His6-tagged InhA expressed in Escherichia coli BL21 (DE3) assessed as decrease in NADH oxidation to NAD+ at 10 uM using 2-trans-decenoyl-CoA as substrate preincubated for 2 hrs followed by substrate and NADH addition measured for 1 min by spectrophotometric method relative to control
How it was run: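 Recombinant MTB InhA expressed in E. coli and purified. DD-CoA reduction followed spectrophotometrically as NADH oxidation to NAD+. Fixed non-saturating NADH and DD-CoA, 1% DMSO. Compound at 10 μM; per cent inhibition relative to a no-inhibitor control, which set the maximal rate.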

[2] = Inhibition of Mycobacterium tuberculosis His6-tagged InhA expressed in Escherichia coli BL21 (DE3) assessed as decrease in NADH oxidation to NAD+ using 2-trans-decenoyl-CoA as substrate preincubated for 2 hrs followed by substrate and NADH addition measured for 1 min by spectrophotometric method
How it was run: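 Recombinant MTB InhA purified from E. coli. NADH oxidation during DD-CoA reduction read spectrophotometrically, with fixed non-saturating NADH and DD-CoA in 1% DMSO. IC50, the concentration halving enzyme velocity, determined for compounds giving over 50% inhibition at 10 μM.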

[3] = test system: Mycobacterium tuberculosis; experiment: Antimycobacterial activity against Mycobacterium tuberculosis H37Rv ATCC 27294 by agar dilution method; type: functional
How it was run: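 Growth of M. tuberculosis H37Rv (ATCC27294) on agar dilution. Compounds at 50 to 0.78 μg/ml in duplicate. MIC taken as the lowest concentration giving complete growth inhibition. Isoniazid, ethambutol and ofloxacin served as references.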

[4] = Cytotoxicity against mouse RAW264.7 cells assessed as growth inhibition at 100 uM after 72 hrs by MTT assay relative to control; type: cell-based; settings: read-out: GI
How it was run: (§1)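 RAW 264.7 mouse macrophage line exposed to compound at 100 and 50 μM for 72 h. Viability by MTT conversion to formazan. Reported as per cent inhibition.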

[5] = Cytotoxicity against mouse RAW264.7 cells assessed as growth inhibition at 50 uM after 72 hrs by MTT assay relative to control; type: cell-based; settings: read-out: GI; how it was run: as §1
[6] = test system: Mycobacterium tuberculosis; experiment: Antimycobacterial activity against Mycobacterium tuberculosis H37Rv-GFP infected in mouse RAW264.7 cells assessed as growth inhibition at 1 ug/ml after 5 days by confocal microscopic method; type: functional, cell-based
How it was run: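 Intracellular M. tuberculosis in mouse macrophages. Initial screen at 0.1, 1 and 10 µg/ml.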

[7] = test system: Mycobacterium tuberculosis; experiment: Antimycobacterial activity against Mycobacterium tuberculosis H37Rv-GFP infected in mouse RAW264.7 cells after 5 days by confocal microscopic method; type: functional, cell-based; settings: RAW264.7, 120 h
How it was run: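 Intracellular M. tuberculosis in mouse macrophages. After initial screening at 0.1, 1 and 10 µg/ml, six doses between 0.1 and 1.0 µg/ml were tested to derive IC50.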

[8] = test system: Escherichia coli; experiment: Antibacterial activity against Escherichia coli at 50 to 100 ug/ml by cup plate agar diffusion method; type: functional
How it was run: (§2)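 Tested at 50 and 100 μg/ml by cup-plate agar diffusion against E. coli, P. aeruginosa, S. aureus and B. subtilis.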

[9] = test system: Pseudomonas aeruginosa; experiment: Antibacterial activity against Pseudomonas aeruginosa at 50 to 100 ug/ml by cup plate agar diffusion method; type: functional; how it was run: as §2
[10] = test system: Staphylococcus aureus; experiment: Antibacterial activity against Staphylococcus aureus at 50 to 100 ug/ml by cup plate agar diffusion method; type: functional; how it was run: as §2
[11] = test system: Bacillus subtilis; experiment: Antibacterial activity against Bacillus subtilis at 50 to 100 ug/ml by cup plate agar diffusion method; type: functional; how it was run: as §2
[12] = test system: Mycobacterium tuberculosis; experiment: Stabilization of Mycobacterium tuberculosis InhA assessed as change in melting temperature by sypro orange dye-based differential scanning fluorimetry
How it was run: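 Differential scanning fluorimetry of InhA with ligand versus native protein. Heated from 25 °C to 95 °C in 0.1 °C steps with SYPRO Orange. Tm shift taken relative to native protein.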

Structure (SMILES) | inhibition [1] [%] | IC50 [2] [µM] | MIC [3] [µM] | inhibition at 72 h, 100 µM [4] [%] | inhibition at 72 h, 50 µM [5] [%] | growth inhibition (GI) [6] | IC50 [7] [µg/mL] | Activity [8] | Activity [9] | Activity [10] | Activity [11] | ΔTm [12] [°C]
O=C(N/N=C(/N=N/c1ccc(F)cc1)c1ccccc1)c1cc(O)c(O)c(O)c1 | 87.1 | 3.42 | 1.98 (≈ 0.78 µg/mL) | 23.7 | 11.8 | Active | 0.62 (≈ 1.57 µM) | inactive | inactive | inactive | inactive | –
CC[C@@H](CO)NCCN[C@@H](CC)CO [ETHAMBUTOL] | – | – | 7.64 (≈ 1.56 µg/mL) | – | – | – | – | – | – | – | – | –
O=C(N/N=C(/N=N/c1ccccc1)c1ccccc1)c1cc(O)c(O)c(O)c1 | 42.2 | – | 38.1 (≈ 14.3 µg/mL) | 41.4 | 13.6 | – | – | inactive | inactive | inactive | inactive | –
O=C(N/N=C(/N=N/c1ccc([N+](=O)[O-])cc1)c1ccccc1)c1cc(O)c(O)c(O)c1 | 57.1 | 8.16 | 7.42 (≈ 3.13 µg/mL) | 34.6 | 11.1 | – | – | inactive | inactive | inactive | inactive | –
NNC(=O)c1ccncc1 [ISONIAZID] | – | – | 0.72 (≈ 0.0987 µg/mL) | – | – | – | – | – | – | – | – | –
COc1ccc(/N=N/C(=N/NC(=O)c2cc(O)c(O)c(O)c2)c2ccccc2)cc1 | 69.3 | 5.79 | 1.92 (≈ 0.781 µg/mL) | 15 | 4.51 | Active | 0.56 (≈ 1.38 µM) | inactive | inactive | inactive | inactive | –
O=C(N/N=C(/N=N/c1ccccc1[N+](=O)[O-])c1ccccc1)c1cc(O)c(O)c(O)c1 | 62.3 | 8.46 | 14.8 (≈ 6.26 µg/mL) | 5.43 | 2.11 | – | – | inactive | inactive | inactive | inactive | –
Cc1ccccc1/N=N/C(=N/NC(=O)c1cc(O)c(O)c(O)c1)c1ccccc1 | 81.4 | 3.32 | 15.4 (≈ 6.01 µg/mL) | 41.5 | 32.7 | – | – | inactive | inactive | inactive | inactive | –
O=C(N/N=C(/N=N/c1ccccc1Cl)c1ccccc1)c1cc(O)c(O)c(O)c1 | 57.1 | 9.16 | 15.2 (≈ 6.25 µg/mL) | 32.6 | 24.5 | – | – | inactive | inactive | inactive | inactive | –
COc1ccccc1/N=N/C(=N/NC(=O)c1cc(O)c(O)c(O)c1)c1ccccc1 | 71.7 | 6.66 | 4 (≈ 1.63 µg/mL) | 52.7 | 46.5 | – | – | inactive | inactive | inactive | inactive | –
O=C(N/N=C(/N=N/c1ccc(Cl)cc1Cl)c1ccccc1)c1cc(O)c(O)c(O)c1 | 73.2 | 5.22 | 1.75 (≈ 0.78 µg/mL) | 21.5 | 12.1 | Active | 0.35 (≈ 0.786 µM) | inactive | inactive | inactive | inactive | 2.8
CC1COc2c(N3CCN(C)CC3)c(F)cc3c(=O)c(C(=O)O)cn1c23 (stereo not given) [OFLOXACIN] | – | – | 2.16 (≈ 0.781 µg/mL) | – | – | – | – | – | – | – | – | –
